Data from ChEMBL document CHEMBL3576792, “Enhancement of antibiotic activity against multidrug-resistant bacteria by the efflux pump inhibitor 3,4-dibromopyrrole-2,5-dione isolated from a Pseudoalteromonas sp” (J Nat Prod, 2015).
In brackets after ≈: the same amount, converted by molar mass. Activity calls are given as the source filed them. The calls are words filed in the database; no cut-off is given here.

Experiments:
Escherichia coli [1] = test: Potentiation of piperacillin-induced antibacterial activity Escherichia coli transformed with plasmid carrying MG1655 deltaBC/pXYM by p-iodonitrotetrazolium chloride colorimetric assay; assay type: functional
Escherichia coli [2] = test: Inhibition of AcrAB-TolC pump in Escherichia coli AG100 assessed as increase in intracellular H33342 fluorescence at >= 1 ug/ml after 60 mins by efflux inhibition assay; assay type: cell-based
Outline: (§1)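 AG100 (wild-type K-12) or AG100A (ΔacrAB) cells were grown in Luria broth at 37 °C and 200 rpm to OD600 1.0, PBS-washed and diluted to OD600 0.3. Cells took up 2.5 μM Hoechst 33342 with 22 mM glucose at 37 °C for about 30 min, then compound (0.06–64 μg/mL) or PAβN (15.6 μg/mL) was added. Fluorescence (Ex 350/Em 460 nm) was followed for 60 min and corrected for background. The last four time points were compared to dye-only control by ANOVA with Dunnett's test, run in duplicate.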

Escherichia coli [3] = test: Potentiation of kanamycin-induced antibacterial activity Escherichia coli transformed with plasmid carrying MG1655 deltaBC/pABM assessed as kanamycin MIC by p-iodonitrotetrazolium chloride colorimetric assay; assay type: functional
Outline: (§2)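 Checkerboard microdilution in Mueller-Hinton broth: two-fold dilutions of antibiotic crossed with dilutions of test compound above, at and below their MICs. Growth was read by INT colorimetric assay, with MIC as the lowest concentration showing no visible growth. FICs and FIC index were derived from these MICs. ΔBC/pABM and ΔBC/pXYM strains were grown with 100 μg/mL ampicillin and 1 mM IPTG.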

Escherichia coli [4] = test: Potentiation of piperacillin-induced antibacterial activity Escherichia coli AG102 overexpressing AcrAB-TolC assessed as piperacillin MIC by p-iodonitrotetrazolium chloride colorimetric assay; assay type: functional; outline: as §2
Escherichia coli [5] = test: Potentiation of oxacillin-induced antibacterial activity Escherichia coli transformed with plasmid carrying MG1655 deltaBC/pXYM by p-iodonitrotetrazolium chloride colorimetric assay; assay type: functional
Escherichia coli [6] = test: (§3) Inhibition of AcrAB-TolC pump in Escherichia coli AG100 assessed as increase in intracellular H33342 fluorescence after 60 mins by efflux inhibition assay; assay type: cell-based; outline: as §1
[7] = as §3; assay type: cell-based; conditions: AG100, 1 h; outline: as §1
Escherichia coli [8] = test: Potentiation of piperacillin-induced antibacterial activity Escherichia coli AG102 overexpressing AcrAB-TolC by p-iodonitrotetrazolium chloride colorimetric assay; assay type: functional
Escherichia coli [9] = test: Potentiation of levofloxacin-induced antibacterial activity Escherichia coli transformed with plasmid carrying MG1655 deltaBC/pABM assessed as levofloxacin MIC by p-iodonitrotetrazolium chloride colorimetric assay; assay type: functional; outline: as §2
Escherichia coli K-12 = test: Inhibition of AcrAB-TolC pump in Escherichia coli K-12 AG100 assessed as increase in intracellular H33342 fluorescence at 0.25 ug/ml after 60 mins by efflux inhibition assay; assay type: cell-based
Escherichia coli [10] = test: Effect on intracellular H33342 accumulation in Escherichia coli AG100A delta acrAB mutant at 64 ug/ml after 60 mins by accumulation assay; assay type: functional
Outline: (§4)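 Cells grown in Luria broth at 37 °C, 200 rpm to OD600 1.0, then washed twice in PBS and diluted in glucose-free PBS to OD600 0.3. H33342 was used at 2.5 μM with 22 mM glucose at 37 °C and allowed to accumulate for ~30 min. Compound was then added and fluorescence (Ex 350/Em 460 nm) followed for 60 min. Values are the mean RFU of the final 4 min, after media-plus-compound background was subtracted. Run in duplicate, n = 8.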

Escherichia coli [11] = test: Effect on intracellular H33342 accumulation in Escherichia coli AG100A delta acrAB mutant at 0.25 ug/ml after 60 mins by accumulation assay; assay type: functional
Outline: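 Cells grown in Luria broth at 37 °C, 200 rpm to OD600 1.0, washed twice in PBS and diluted in glucose-free PBS to OD600 0.3. Cells were given 2.5 μM H33342 with 22 mM glucose at 37 °C for ~30 min until stable, then compound added (0.06–64 μg/mL). Fluorescence (Ex 350/Em 460 nm) was read for 60 min, background subtracted, and the final 4 min averaged (n = 8).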

Escherichia coli [12] = test: Potentiation of ciprofloxacin-induced antibacterial activity Escherichia coli transformed with plasmid carrying MG1655 deltaBC/pXYM by p-iodonitrotetrazolium chloride colorimetric assay; assay type: functional
Escherichia coli [13] = test: Potentiation of levofloxacin-induced antibacterial activity Escherichia coli transformed with plasmid carrying MG1655 deltaBC/pXYM assessed as levofloxacin MIC by p-iodonitrotetrazolium chloride colorimetric assay; assay type: functional; outline: as §2
Escherichia coli [14] = test: Potentiation of tetracycline-induced antibacterial activity Escherichia coli AG102 overexpressing AcrAB-TolC assessed as tetracycline MIC by p-iodonitrotetrazolium chloride colorimetric assay; assay type: functional; outline: as §2
Escherichia coli [15] = test: Potentiation of erythromycin-induced antibacterial activity Escherichia coli transformed with plasmid carrying MG1655 deltaBC/pXYM assessed as erythromycin MIC by p-iodonitrotetrazolium chloride colorimetric assay; assay type: functional; outline: as §2
Escherichia coli [16] = test: Potentiation of levofloxacin-induced antibacterial activity Escherichia coli AG102 overexpressing AcrAB-TolC assessed as levofloxacin MIC by p-iodonitrotetrazolium chloride colorimetric assay; assay type: functional; outline: as §2
Escherichia coli [17] = test: Potentiation of tetracycline-induced antibacterial activity Escherichia coli transformed with plasmid carrying MG1655 deltaBC/pABM assessed as tetracycline MIC by p-iodonitrotetrazolium chloride colorimetric assay; assay type: functional; outline: as §2
Escherichia coli [18] = test: Antibacterial activity against Escherichia coli AG102 overexpressing AcrAB-TolC by p-iodonitrotetrazolium chloride colorimetric assay; assay type: functional
Outline: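 Two-fold broth microdilution in Mueller-Hinton broth, read by p-iodonitrotetrazolium chloride colorimetric assay. MIC is the lowest concentration giving no visible growth. MG1655 ΔacrB ΔtolC strains carrying pABM or pXYM were always cultured with 100 μg/mL ampicillin and 1 mM IPTG. Medium, inoculum and 1% DMSO (final) served as negative control.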

Escherichia coli [19] = test: Effect on intracellular H33342 accumulation in Escherichia coli AG100A delta acrAB mutant at 1 ug/ml after 60 mins by accumulation assay; assay type: functional; outline: as §4
Escherichia coli [20] = test: Potentiation of oxacillin-induced antibacterial activity Escherichia coli transformed with plasmid carrying MG1655 deltaBC/pABM assessed as oxacillin MIC by p-iodonitrotetrazolium chloride colorimetric assay; assay type: functional, organism-based; outline: as §2
Escherichia coli [21] = test: Potentiation of tetracycline-induced antibacterial activity Escherichia coli transformed with plasmid carrying MG1655 deltaBC/pXYM assessed as tetracycline MIC by p-iodonitrotetrazolium chloride colorimetric assay; assay type: functional; outline: as §2
Escherichia coli [22] = test: Potentiation of levofloxacin-induced antibacterial activity Escherichia coli AG102 overexpressing AcrAB-TolC MIC by p-iodonitrotetrazolium chloride colorimetric assay; assay type: functional
Escherichia coli [23] = test: Potentiation of kanamycin-induced antibacterial activity Escherichia coli AG102 overexpressing AcrAB-TolC assessed as kanamycin MIC by p-iodonitrotetrazolium chloride colorimetric assay; assay type: functional; outline: as §2
Escherichia coli [24] = test: Potentiation of ciprofloxacin-induced antibacterial activity Escherichia coli AG102 overexpressing AcrAB-TolC assessed as ciprofloxacin MIC by p-iodonitrotetrazolium chloride colorimetric assay; assay type: functional; outline: as §2
Escherichia coli [25] = test: Potentiation of piperacillin-induced antibacterial activity Escherichia coli transformed with plasmid carrying MG1655 deltaBC/pABM assessed as piperacillin MIC by p-iodonitrotetrazolium chloride colorimetric assay; assay type: functional, organism-based; outline: as §2
Escherichia coli [26] = test: Potentiation of erythromycin-induced antibacterial activity Escherichia coli transformed with plasmid carrying MG1655 deltaBC/pXYM by p-iodonitrotetrazolium chloride colorimetric assay; assay type: functional

## O=C1NC(=O)C(Br)=C1Br
Escherichia coli [1]
  fractional inhibitory concentration index (FICI): 0.52
Escherichia coli [2]
  inhibition: Active
Escherichia coli [3]
  MIC: 128 mg/L
Escherichia coli [4]
  MIC: 32 mg/L
Escherichia coli [5]
  fractional inhibitory concentration index (FICI): 0.27
Escherichia coli [6]
  inhibition: Dose-dependent effect
[7]
  IC50: 0.79 mg/L (≈ 3.1 µM)
Escherichia coli [8]
  fractional inhibitory concentration index (FICI): 0.75
Escherichia coli [9]
  MIC: 64 mg/L
Escherichia coli K-12
  RFU: -351
Escherichia coli [10]
  RFU: 1090
Escherichia coli [11]
  RFU: 1000
Escherichia coli [12]
  fractional inhibitory concentration index (FICI): 0.19
Escherichia coli [13]
  MIC: 32 mg/L
Escherichia coli [14]
  MIC: 64 mg/L
Escherichia coli [15]
  MIC: 32 mg/L
Escherichia coli [16]
  MIC: 128 mg/L
Escherichia coli [17]
  MIC: 128 mg/L
Escherichia coli [18]
  MIC: 256 mg/L (≈ 1000 µM)
Escherichia coli [19]
  RFU: 1070
Escherichia coli [20]
  MIC: inactive
Escherichia coli [21]
  MIC: 8 mg/L
Escherichia coli [22]
  fractional inhibitory concentration index (FICI): 0.36
Escherichia coli [23]
  MIC: 2 mg/L
Escherichia coli [24]
  MIC: 2 mg/L
Escherichia coli [25]
  MIC: inactive
Escherichia coli [26]
  fractional inhibitory concentration index (FICI): 0.31
